Screening data: PubChem, several laboratories
In the library only some 4.7% were active in any assay of this set; here they are far more common.
VIM-2 inh: blocks Pseudomonas aeruginosa VIM-2 metallo-beta-lactamase. 290,000 tested, 0.89% active. AID 1527. inhibition, % at 5.6 µM. purified VIM-2, nitrocefin hydrolysis, epi-absorbance fluorescence;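 active = inhibition above the mean of all tested compounds plus 3 SD, cutoff set per screening run, cut at about 7.5% in these data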;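 note: red hydrolysis product quenches plate fluorescence so inhibitors raise well fluorescence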
Mdm2-MdmX inh: inhibitors of human Mdm2/MdmX interaction; inhibition, % at 8 µM; SaOS-2 split-luciferase Mdm2/MdmX complementation, luminescence; O15151+Q00987; 330,000 tested, 3% active;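 active = inhibition of at least 50% at 8 µM in the primary screen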
IMP-1 inhibitor: blocks Pseudomonas aeruginosa IMP-1 metallo-beta-lactamase; inhibition, % at 5.6 µM; 290,000 tested, 0.45% active; purified IMP-1, nitrocefin hydrolysis, epi-absorbance fluorescence;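 active = inhibition above the mean plus 3 SD of all compounds in the same screening run, cut at about 4.5% in these data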
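System: purified IMP-1 / Input: IMP-1 dispensed at 0.2 nM / Medium: 50 mM HEPES pH 7.1, 50 µM ZnSO4, 0.05% Brij 35 / Timing: 15 min enzyme–compound preincubation, then 25 min nitrocefin reaction, 25 °C / Technique: plate fluorescence quenching by hydrolysis product, ex 480/em 530 nm / Repeats: singlicate testing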
aSyn 5UTR inh: 5' untranslated region of α-synuclein, MLPCN primary screen; alpha-synuclein 5'UTR reporter, inhibitor activity; inhibition, % (tested at 7.5 µM); 300,000 tested, 0.82% active; in the data active = inhibition above about 60%;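 note: H4 neuroglioblastoma cells stably carrying SNCA 5'UTR luciferase fusion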
697 NFkB inh: inhibitors of the PMA/ionomycin-induced NF-kB reporter in 697 B cells | 697 B-cell NF-kB luciferase reporter, 16 h | inhibition, % at 4 µM | 330,000 tested, 0.33% active | AID 435022; in the data active = inhibition above about 35%
Jurkat NFkB inh: lowers PMA/ionomycin-induced NF-kB signal in Jurkat cells; 330,000 tested, 0.53% active; AID 435003; inhibition, % at 4 µM; PMA/ionomycin-induced NF-kB luciferase reporter, luminescence; in the data active = inhibition above about 50%
Mdm2 MdmX conf: human Mdm2/MdmX binding inhibition, confirmed; shares compounds with Mdm2-MdmX inh; luminescent assay; inhibition, % at 8 µM; 10,000 tested, 55% active; in the data active = inhibition above about 40%
FLuc counter: counter-screen for Mdm2/MdmX inhibitors: full-length luciferase; shares compounds with Mdm2-MdmX inh; SaOS-2 full-length luciferase counterscreen, luminescence; inhibition, % at 8 µM; 6,200 tested, 77% active;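 active = mean inhibition at 8 µM reaching about 37%, which flags the compound as non-specific, limit read from the data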;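 note: p53-null SaOS-2 cells with luciferase driven by a doxycycline-inducible promoter; compound on cells about two nights before reading with doxycycline added after day one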
Large screens that a line does not name were inactive (follow-up assays come after a bar, where shown).

C=CC(C)(C)c1c(O)c(CC=C(C)C)c(O)c2c(=O)c3ccc(O)c(O)c3oc12	Mdm2-MdmX inh 92, aSyn 5UTR inh 73 (no result: VIM-2 inh, IMP-1 inhibitor) | Mdm2 MdmX conf 86 | FLuc counter 55
O=C(CN1C(=O)NC2(CCCCC2)C1=O)Nc1cccc(Cl)c1Cl	none (no result: VIM-2 inh, IMP-1 inhibitor, aSyn 5UTR inh)
COc1ccc(-c2nn(-c3ccccc3)cc2/C=N/Nc2ccc3ccccc3n2)cc1OC	none
CCc1cccc(N=c2c([N+](=O)[O-])nn(-c3ccc4c(c3)OCCO4)n2O)c1	Mdm2-MdmX inh 73 | Mdm2 MdmX conf 77 | FLuc counter 62
CC(=O)c1c(C)[nH]c(C(=O)CSc2nnc(-c3ccccc3)n2Cc2ccc3c(c2)OCO3)c1C	Mdm2-MdmX inh 77 | Mdm2 MdmX conf inactive
Cc1nc(SCc2nc3cc(Cl)c(F)cc3[nH]2)c2oc3ccccc3c2n1	Mdm2-MdmX inh 92 (no result: VIM-2 inh, IMP-1 inhibitor, aSyn 5UTR inh) | Mdm2 MdmX conf 42 | FLuc counter inactive
COC(=O)COc1ccc(S(=O)(=O)NCc2ccc3c(c2)OCO3)cc1C	none
CCc1ccc(NC(=O)C(C)Sc2nc(-c3ccco3)c(C#N)c(=O)[nH]2)cc1 (configuration not stated)	none
COc1ccc2cc1Oc1ccc(cc1)C[C@H]1c3c(cc(OC)c4c3Oc3c(ccc5c3[C@H](C2)N(C)CC5)O4)CCN1C	Mdm2-MdmX inh 100.3 (no result: VIM-2 inh, IMP-1 inhibitor, aSyn 5UTR inh) | Mdm2 MdmX conf 42.2 | FLuc counter inactive
Cn1c(=O)c2c(nc(Oc3ccc4ccccc4c3)n2C)n(C)c1=O	Mdm2-MdmX inh 52 | Mdm2 MdmX conf 62 | FLuc counter inactive
COc1ccc(Cl)cc1NC(=O)NCc1ccc2c(c1)OCO2	none
CC(=O)n1cc(Nc2ccccc2C(=O)O)c2ccccc21	none
CCOC(=O)c1c(S(=O)(=O)NCC(=O)NCc2ccccc2Cl)c(C)n(C)c1C	none
COc1ccc2[nH]c3c(=O)n(CCCCC(=O)NCCC(C)C)c(=S)[nH]c3c2c1	none
O=C(O)C1Nc2c(Cl)cc(Cl)cc2C2C=CCC12 (configuration not stated)	none (no result: Mdm2-MdmX inh, 697 NFkB inh, Jurkat NFkB inh)
O=C(CCCN1C(=O)C(c2ccccc2)Oc2cccnc21)Nc1cccc(F)c1 (configuration not stated)	none
c1ccc(-c2onc(-c3ccco3)c2-c2ccc3[nH]ccc3c2)cc1	none
Cc1nc(C(=O)Nc2ccccc2)sc1C1(C)CC(c2cccc([N+](=O)[O-])c2)=NO1 (configuration not stated)	Mdm2-MdmX inh 85 (no result: VIM-2 inh, IMP-1 inhibitor) | Mdm2 MdmX conf 63 | FLuc counter 49
C/C(=N\NC(=O)COc1ccccc1-c1ccccc1)c1cccnc1	none
CC(C)(C)c1ccc(Cn2c(=O)cnc3ccccc32)cc1	Mdm2-MdmX inh 72 | Mdm2 MdmX conf 77 | FLuc counter inactive
O=C(Cc1cccc2ccccc12)NNC(=O)c1ccc(Br)o1	none
CCOC(=O)c1c(NC(=O)c2cc(-c3cccc(O)c3)on2)sc(C(C)=O)c1C	Mdm2-MdmX inh 75 | Mdm2 MdmX conf inactive
N#Cc1ccc(-c2csc(NNC(=O)c3ccc(Br)cc3)n2)cc1	Mdm2-MdmX inh 77.2 | Mdm2 MdmX conf 58.8 | FLuc counter inactive
CSc1ncc(C(=O)Nc2cccc(Cl)c2)c(C)n1	none
COc1ccc(NS(=O)(=O)c2cc(NC(=O)c3ccc(Cl)cc3)ccc2N2CCOCC2)cc1	Mdm2-MdmX inh 82 (no result: VIM-2 inh, IMP-1 inhibitor, aSyn 5UTR inh) | Mdm2 MdmX conf 67 | FLuc counter inactive
CCC(=O)Nc1ccc(S(=O)(=O)N2CCc3ccccc32)cc1	none
CC(NC(=O)/C(C#N)=C1\N=C(NC(=O)c2ccco2)c2ccccc21)c1ccccc1 (configuration not stated)	Mdm2-MdmX inh 67 | Mdm2 MdmX conf inactive
Cc1cc(-n2c(SCC(=O)NCc3cccs3)nc3n[nH]c(C)c3c2=N)ccc1Cl	Mdm2-MdmX inh 66 | Mdm2 MdmX conf inactive
C[C@@H]1[C@H]2[C@@H]3CC[C@@H](C3)[C@H]2CN[C@H]1c1cn(Cc2ccccc2)c2ccccc12	Mdm2-MdmX inh 54 (no result: VIM-2 inh, IMP-1 inhibitor, aSyn 5UTR inh, Jurkat NFkB inh) | Mdm2 MdmX conf inactive
COc1cc(O)c(CC=C(C)C)c(O)c1C(=O)CCc1ccc(O)cc1	Mdm2-MdmX inh 55 (no result: VIM-2 inh, IMP-1 inhibitor) | Mdm2 MdmX conf inactive
